Experiment [1] concerns the target T1, Proto-oncogene tyrosine-protein kinase Src (Homo sapiens, UniProt P12931). As to the kind of experiment: Inhibition of c-SRC assessed as residual activity using KVEKIGEGYYGVVYK as peptide substrate after 20 mins by scintillation counting. An outline of the steps:
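Radiometric kinase assay: Src kinase ([…] stock diluted to 200 nM in kinase buffer) with peptide substrate (370 µM stock) and inhibitor from 10% DMSO dilution, in buffer with MgCl2, EDTA, DTT; started with 40 µM ATP plus 33P-γ-ATP, 20 min at 30 °C; stopped with 0.85% orthophosphoric acid, phosphocellulose filter capture, scintillation count. IC50 from sigmoidal variable-slope fit of mean data, at least two determinations; DMSO negative control.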

Experiment [2] has as its target T1, Proto-oncogene tyrosine-protein kinase Src. Briefly: Inhibition of c-SRC in human HCT116 cells assessed as phosphorylated FAK level after 5 hrs by Western blot assay. To be noted: HCT-116. Type of experiment: cell-based. A digest of the protocol: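 HCT116 colon carcinoma cells seeded overnight, serum-starved, treated with inhibitors 5 h at 3 and 10 µM final; lysed in 2X Laemmli buffer, gradient SDS-PAGE, PVDF transfer. Phospho-FAK by anti-pTyr861, total FAK on separate blot; ratio by film densitometry.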
(A western blot detects proteins with antibodies after separation by electrophoresis.)

The subject of experiment [3] is Fibroblast. Briefly: Antitumor activity against Src-transformed fibroblasts xenograft model assessed as tumor growth inhibition at 50 mg/kg, ip after 7 days. Details: dose 50 mg/kg. The class given is functional, organism-based.
Experiment [4] has as its target T1, Proto-oncogene tyrosine-protein kinase Src. As to the kind of experiment: Inhibition of c-SRC in EGF-stimulated human A431 cells assessed as phosphorylated STAT3 level by Western blot assay. The class given is cell-based. To be noted: A-431. An outline of the steps: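 A431 epidermoid carcinoma cells starved overnight, stimulated 10 min with EGF (100 ng/ml), lysed in 2X Laemmli buffer; phospho-STAT3 detected with anti-pTyr705 antibody, total STAT3 on a separate blot; pSTAT3/total STAT3 ratio by densitometry of X-ray films. DMSO with EGF set as 100% phosphorylation; 4-anilinoquinoline-3-carbonitrile positive control.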

The target is the same in experiment [5].

What is called IC50 is the midpoint of a concentration-inhibition curve.

Activity calls are given as the source filed them. The rule behind the calls is not given here.

T1 sequence (P12931 2-536 limits assumed): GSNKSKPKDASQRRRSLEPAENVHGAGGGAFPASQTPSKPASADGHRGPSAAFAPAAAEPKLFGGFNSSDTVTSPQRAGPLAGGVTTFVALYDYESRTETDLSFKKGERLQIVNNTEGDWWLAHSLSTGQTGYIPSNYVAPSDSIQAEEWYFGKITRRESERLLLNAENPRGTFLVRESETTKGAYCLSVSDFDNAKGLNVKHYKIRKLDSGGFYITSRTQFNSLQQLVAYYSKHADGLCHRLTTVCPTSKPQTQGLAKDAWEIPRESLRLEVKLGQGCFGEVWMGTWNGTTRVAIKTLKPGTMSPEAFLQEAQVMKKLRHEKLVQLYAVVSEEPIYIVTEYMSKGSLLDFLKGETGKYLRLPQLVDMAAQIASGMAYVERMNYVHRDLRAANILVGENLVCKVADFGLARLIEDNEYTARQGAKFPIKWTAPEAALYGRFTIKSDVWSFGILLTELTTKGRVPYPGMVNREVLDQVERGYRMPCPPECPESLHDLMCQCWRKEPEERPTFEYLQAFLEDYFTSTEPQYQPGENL

For `Cc1cc(C(F)(F)F)nc2sc(C(=O)N/N=C/c3cncn3C)c(N)c12`, the IC50 in experiment [1] was determined as 330 nM. In experiment [2], the Activity was > 10 µM.
On to `Cc1cc(C(F)(F)F)nc2sc(C(=O)N/N=C/c3cccc4ccccc34)c(N)c12`, for which, in experiment [1], the IC50 amounted to 1340 nM.
The same measure, in the same setting: then `Nc1c(C(=O)N/N=C/c2cccc3ccccc23)sc2ncccc12`, with > 10000 nM.
Consider `CN(C)CCNc1cc(Cc2ccccc2)c2c(N)c(C(=O)N/N=C/c3cccn3C)sc2n1`, for which the IC50 in experiment [1] is 40 nM. Moreover, the Activity in experiment [2] worked out at 3 µM.
Taken in the same sequence, the figures for `Cc1cc(NCCN(C)C)nc2sc(C(=O)N/N=C/c3cccc4ccccc34)c(N)c12` were 230 nM and > 10 µM.
Consider `COc1cc(Nc2c(C#N)cnc3cc4cc(OCCN5CCOCC5)c(OC)cc4cc23)c(Cl)cc1Cl`, for which the outcome in experiment [3] was Active.
On to `CN(C)CCNc1nc2sc(C(=O)N/N=C/c3cccn3C)c(N)c2cc1Cc1ccccc1`, for which, in experiment [1], the IC50 stood at 3870 nM.
On to `CN(C)CCNc1cc(-c2ccccc2)c2c(N)c(C(=O)N/N=C/c3cccn3C)sc2n1`, for which the half-maximal inhibitory concentration (IC50) in experiment [1] was 68 nM. Further, the Activity in experiment [2] was determined as 3 µM.
Regarding `Cn1cncc1/C=N/NC(=O)c1sc2ncccc2c1N`, the IC50 in experiment [1] came out at 1300 nM.
Consider `Cc1cc(NCCN(C)C)nc2sc(C(=O)N/N=C/c3cccn3C)c(N)c12`, for which the IC50 in experiment [1] is 246 nM. In experiment [2], the Activity was 10 µM.
As for `Cc1cc(C)c2c(N)c(C(=O)N/N=C/c3cccc4ccccc34)sc2n1`, the IC50 in experiment [1] was 269 nM. In experiment [4], the Activity turned out to be 10 µM.
Consider `CN(C)CCNc1cc(-c2ccccc2)c2c(N)c(C(=O)N/N=C/c3cccc4ccccc34)sc2n1`, for which the half-inhibitory concentration (IC50) in experiment [1] was 107 nM. Also, the Activity in experiment [2] amounted to 3 µM.
Turning to `CCCc1cc2c(N)c(C(=O)N/N=C/c3cccn3C)sc2nc1NCCN(C)C`, the IC50 in experiment [1] was found to be 2080 nM.
Still for that read-out and setting: then `Cc1cc(C)c2c(N)c(C(=O)N/N=C/c3cccn3C)sc2n1`, with 840 nM.
`CN(C)CCNc1cc(-c2ccccc2)c2c(N)c(C(=O)N/N=C/c3cncn3C)sc2n1`: the IC50 in experiment [1] turned out to be 32 nM. In experiment [2], the Activity turned out to be 3 µM.
Taken in the same sequence, the figures for `CCCc1cc(NCCN(C)C)nc2sc(C(=O)N/N=C/c3cccn3C)c(N)c12` were 63 nM and 10 µM.
On to `Cc1cc(C)c2c(N)c(C(=O)N/N=C/c3cccn3CCN(C)C)sc2n1`, for which the IC50 in experiment [1] was > 10000 nM.
As to `O=C(Cc1ccc(-c2ccc(OCCN3CCOCC3)cc2)cn1)NCc1ccccc1` [TIRBANIBULIN], the IC50 in experiment [5] amounted to 20 nM.
For the compound `Cc1cc(C)c2c(N)c(C(=O)N/N=C/c3cncn3C)sc2n1`, the IC50 in experiment [1] came out at 769 nM. The Activity in experiment [4] was > 10 µM.

The values are drawn from ChEMBL document CHEMBL1765001, “Synthesis and pharmacological evaluation of thieno[2,3-b]pyridine derivatives as novel c-Src inhibitors” (Bioorg Med Chem, 2011).
